In publication PMC2217202 (The Journal of General Physiology, 2000):
Where two headings read alike, the source gives them in different places.

Tests used:
[1] = target: T1, AE1 (band 3) protein in human red blood cells (Homo sapiens, UniProt P02730); assay: Inhibition of 36Cl exchange flux at 0°C after short exposure to WW781; assay type: cell-based; details: for rate constant for 36Cl exchange, k: 0°C (control 0.0507); for IC50: read-out: K 1W, 0°C
T1 sequence (P02730 1-911): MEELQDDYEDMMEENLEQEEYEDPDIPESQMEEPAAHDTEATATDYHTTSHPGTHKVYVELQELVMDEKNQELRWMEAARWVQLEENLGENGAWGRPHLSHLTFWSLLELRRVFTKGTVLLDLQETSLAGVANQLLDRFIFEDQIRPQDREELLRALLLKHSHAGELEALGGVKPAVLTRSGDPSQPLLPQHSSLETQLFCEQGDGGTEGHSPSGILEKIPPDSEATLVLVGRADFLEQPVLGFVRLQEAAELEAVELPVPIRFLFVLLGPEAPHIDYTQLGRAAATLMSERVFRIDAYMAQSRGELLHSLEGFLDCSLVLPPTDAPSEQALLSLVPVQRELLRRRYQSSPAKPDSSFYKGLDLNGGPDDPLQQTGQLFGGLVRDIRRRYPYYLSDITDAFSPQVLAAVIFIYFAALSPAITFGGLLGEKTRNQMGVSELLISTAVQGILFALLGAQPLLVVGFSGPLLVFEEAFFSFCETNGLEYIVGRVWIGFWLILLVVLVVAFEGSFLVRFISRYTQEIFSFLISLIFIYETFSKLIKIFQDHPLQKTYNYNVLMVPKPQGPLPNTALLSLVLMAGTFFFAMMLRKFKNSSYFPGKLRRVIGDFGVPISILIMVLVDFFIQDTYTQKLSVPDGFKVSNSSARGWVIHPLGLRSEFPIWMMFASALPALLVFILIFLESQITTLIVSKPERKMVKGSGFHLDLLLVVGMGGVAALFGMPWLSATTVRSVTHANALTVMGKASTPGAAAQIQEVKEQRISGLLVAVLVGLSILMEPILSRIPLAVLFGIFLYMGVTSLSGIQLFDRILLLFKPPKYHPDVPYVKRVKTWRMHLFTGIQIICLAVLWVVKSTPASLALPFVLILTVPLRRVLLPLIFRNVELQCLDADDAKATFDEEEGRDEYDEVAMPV
Method in brief: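 Human RBCs loaded with 36Cl (10 min, 0°C) without pretreatment, resuspended in ice-cold medium with test compound (0.25-1.5 µM, 1% ethanol); nystatin equalized Cl− for non-150 mM media, citrate-sucrose replacing Cl−. Rapid-filtration samples were taken mostly before 30 s, never after 45 s. k was the slope of ln(P∞−Pt) versus time. Dissociation constants came from nonlinear least-squares single-site fits and Dixon plots.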

AE1 [2] = details: cells with 150 mM Cl− inside and outside; ref Raha et al. 1993; cited from earlier work
[3] = target: T1, AE1 (band 3) protein in human red blood cells; assay: Inhibition of 36Cl exchange flux at 0°C after equilibration with WW781; assay type: cell-based; details: for IC50: read-out: K eqW, 0°C, mean ± SEM
Method in brief: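 Washed human RBCs (150 mM KCl, 20 mM HEPES, 24 mM sucrose, pH 6.9) at 0.25% hematocrit, internal Cl− set by nystatin, pretreated ≥2 min with test compound (1% ethanol), loaded with 36Cl (2-10 µCi/ml, 10 min, 0°C), then efflux into ice-cold medium with the same compound level. In 2 mM Cl− medium, no pretreatment and sampling began ≥4 min. Fit to single-site inhibition.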

[4] = test system: net Cl^− permeability, PCl; details: ref Freedman and Novak 1983; cited from earlier work
AE1 [5] = assay type: cell-based, human; details: at saturating concentrations of WW781, 150 mM Cl− inside and outside
AE1 [6] = details: ref Knauf et al. 1995; cited from earlier work

Structure (SMILES): CCCCN1C(=O)C(C=CC=CC=C2C(=O)N(c3ccc(S(=O)(=O)O)cc3)N=C2C)C(=O)N(CCCC)C1=O [WW781, [3-methyl-1-p-sulfophenyl-5-pyrazolone-(4)]-[1,3-dibutylbarbituric acid]-pentamethine oxonol]
- rate constant for 36Cl exchange, k ([1]; 0.25 μM WW781, 150 mM Cl− medium): 0.0389 s⁻¹
- rate constant for 36Cl exchange, k ([1]; 0.5 μM WW781, 150 mM Cl− medium): 0.0316 s⁻¹
- rate constant for 36Cl exchange, k ([1]; 1 μM WW781, 150 mM Cl− medium): 0.0274 s⁻¹
- rate constant for 36Cl exchange, k ([1]; 1.5 μM WW781, 150 mM Cl− medium): 0.0203 s⁻¹
- K 1W,ECl/K 1W,E ([1]; initial binding): 0.73 − 0.74
- K 1W,Ei/K 1W,Eo ([1]; initial binding): 14.
- IC50 ([1]; [Cli = o] 20 mM, nystatin-treated cells): 900 ± 210 nM
- IC50 ([1]; [Cli = o] 150 mM, mean ± SEM): 590 ± 50 nM
- IC50 ([1]; [Cli = o] 600 mM, nystatin-treated cells, mean ± SEM): 540 ± 100 nM
- IC50 ([1]; [Cli] = 150, [Clo] = 2 mM, mean ± SEM): 140 ± 10 nM
- k W-AE1,W•AE1 (backward rate constant, complex 2 to complex 1) (AE1 [2]): 0.15 min⁻¹
- k W•AE1,W-AE1 (forward rate constant for formation of complex 2) (AE1 [2]): ~1.1 min⁻¹
- K 2/1W,ECl/K 2/1W,E [3]: 0.12 − 0.15
- K 2/1W,ECl ([3]; Cl−-loaded forms): 1.8 − 2.2
- K 2/1W,Ei ([3]; Ei form): ≤34.
- free energy difference ΔG^0 between complex 2 and complex 1 ([3]; Eo form of AE1, from K 2/1W,Eo): -7.6 kJ/mol
- K 1W/K eqW ([3]; [Cli = o] 5 mM): 15.5
- K 1W/K eqW ([3]; [Cli = o] 150 mM): 9.0
- K 1W/K eqW ([3]; [Cli = o] 600 mM): 3.8
- K 1W/K eqW ([3]; [Cli] = 150, [Clo] = 2 mM): 25.2
- slope of K eqW as a function of [Cl−] ([3]; best-fit straight line, [Cli] = [Clo] (Fig. 10)): 0.00016 ± 0.00004 μM/mM
- preference for the Eo form of AE1 as compared with the Ei form ([3]; both initial binding and equilibrium association): > 10 fold
- K eqW,Ei/K eqW,Eo ([3]; equilibrium binding): ≥12.
- Ki ([3]; read-out: K eqW,EIi, mean ± SEM of two experiments): 280 ± 70 nM
- Ki ([3]; read-out: K eqW,Ei (minimum value), range over both estimates of K eqW,E): 33 to 46 nM
- IC50 ([3]; [Cli = o] 150 mM): 66 ± 12 nM
- IC50 ([3]; [Cli = o] 600 mM): 143 ± 29 nM
- IC50 ([3]; [Cli] = 150, [Clo] = 2 mM): 5.5 ± 0.3 nM
- effect on net Cl− permeability, PCl [4]: increase
- half-time for formation of complex 2 (AE1 [5]): 33 s

Structure (SMILES): CCCCN1C(=O)C(=CC=CC=CC2C(=O)N(CCCC)C(=O)N(CCCC)C2=O)C(=O)N(CCCC)C1=O [diBA(5)C4, bis-(1,3-dibutylbarbituric acid)-pentamethine oxonol]
- inhibition of the transport system (AE1 [6]): most potent known inhibitor
